Test results published in ChEMBL document CHEMBL1212825, “Synthesis and structure-activity relationships of N-(2-oxo-3-oxetanyl)amides as N-acylethanolamine-hydrolyzing acid amidase inhibitors” (J Med Chem, 2010).
Activity calls are given as the source filed them. No cut-off for these calls is given here.

T1: N-acylethanolamine-hydrolyzing acid amidase (Rattus norvegicus, UniProt Q5KTC7)
T1 sequence (Q5KTC7 whole entry): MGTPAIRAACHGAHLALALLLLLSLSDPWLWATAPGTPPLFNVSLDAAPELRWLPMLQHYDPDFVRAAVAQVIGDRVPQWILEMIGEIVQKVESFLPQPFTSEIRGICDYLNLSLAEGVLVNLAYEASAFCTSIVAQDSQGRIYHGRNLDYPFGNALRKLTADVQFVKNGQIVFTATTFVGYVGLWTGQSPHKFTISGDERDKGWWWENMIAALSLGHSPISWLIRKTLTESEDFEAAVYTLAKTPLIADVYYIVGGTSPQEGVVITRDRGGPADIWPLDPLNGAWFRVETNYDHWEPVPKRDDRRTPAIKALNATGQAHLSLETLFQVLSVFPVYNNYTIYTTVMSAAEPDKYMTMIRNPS

T2: N-acylethanolamine-hydrolyzing acid amidase (Rattus norvegicus) (UniProt Q5KTC7)
T2 sequence (whole entry): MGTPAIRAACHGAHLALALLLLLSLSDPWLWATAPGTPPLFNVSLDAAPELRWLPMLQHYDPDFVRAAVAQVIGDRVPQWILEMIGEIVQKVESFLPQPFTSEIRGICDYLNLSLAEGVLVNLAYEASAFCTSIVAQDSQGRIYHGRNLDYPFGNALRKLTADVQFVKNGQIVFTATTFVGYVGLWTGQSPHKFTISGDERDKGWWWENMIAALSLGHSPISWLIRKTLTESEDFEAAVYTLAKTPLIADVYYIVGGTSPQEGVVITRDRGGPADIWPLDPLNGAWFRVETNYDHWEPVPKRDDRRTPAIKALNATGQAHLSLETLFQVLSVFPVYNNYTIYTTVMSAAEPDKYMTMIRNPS


How the values were obtained:
[1] = molecular target: T1, N-acylethanolamine-hydrolyzing acid amidase; test: Inhibition of rat recombinant NAAA expressed in HEK293 cells after 30 mins; type: cell-based
Procedure, shortened: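 Rat NAAA (full-length coding sequence cloned from rat brain cDNA, Flag-tagged) stably expressed in HEK293 cells, selected with G418 0.3 mg/mL. Enzyme taken as 105,000 g supernatant after freeze-thaw of the 12,000 g pellet. Incubated at 37 °C for 30 min in 50 mM sodium hydrogen phosphate pH 5.0 with 0.1% Triton X-100, 3 mM DTT and 50 μM heptadecenoylethanolamide substrate. IC50 reported.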

[2] = system: Mus musculus; test: Antiinflammatory activity in polyethylene sponges implanted mouse assessed as inhibition of carrageenan-induced reduction of palmitoylethanolamine level compound administered into sponges; type: functional, organism-based
Procedure, shortened: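 Mice received subcutaneous polyethylene sponges (1 cm3, 2 per mouse) under dorsal skin. Each sponge was instilled with carrageenan 1.0% in 90 μL sterile saline plus drug or vehicle (DMSO, 10 μL/sponge), with drugs given over a range of doses. PEA measured by LC/MS.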

[3] = system: Mus musculus; test: Antiinflammatory activity in polyethylene sponges implanted mouse assessed as reduction of carrageenan-induced leukocyte infiltration compound administered into sponges; type: functional, organism-based
[4] = molecular target: T2, N-acylethanolamine-hydrolyzing acid amidase (Rattus norvegicus); test: Inhibition of rat recombinant NAAA expressed in HEK293 cells assessed as recovered initial enzyme activity at 10 uM after 12 hrs of dialysis; values are per cent of control
[5] = substrate: O=C(N[C@H]1COC1=O)c1ccc(-c2ccccc2)cc1; conditions: Rattus norvegicus; HEK293; 100 nM
[6] = substrate: O=C(N[C@H]1COC1=O)c1ccc(-c2ccccc2)cc1; conditions: Rattus norvegicus; HEK293; 100 nM; remark: listed apart in the source
[7] = substrate: O=C(N[C@H]1COC1=O)c1ccc(-c2ccccc2)cc1; conditions: Rattus norvegicus; HEK293; 200 nM
[8] = substrate: O=C(N[C@H]1COC1=O)c1ccc(-c2ccccc2)cc1; conditions: Rattus norvegicus; HEK293; 200 nM; remark: listed apart in the source

Molecule | IC50 [1] | other results
O=C(N[C@H]1COC1=O)c1ccc(C(=O)Oc2ccccc2)cc1 | 300 nM | –
O=C(N[C@H]1COC1=O)c1cccc(-c2ccccc2)c1 | 4400 nM | –
O=C(CCc1ccccc1)NC1CCC1 | > 100000 nM | –
O=C(Cc1ccccc1)N[C@H]1COC1=O | 1850 nM | –
O=C(CCc1ccccc1)N[C@H]1COC1=O | – | Activity [2]: Dose-dependent effect; Activity [3]: Active; residual activity [4]: 44%
O=C(N[C@H]1COC1=O)c1ccc2ccccc2c1 | 160 nM | –
CCCCCCC(=O)N[C@H]1COC1=O | 460 nM | –
O=C(CCCCCCc1ccccc1)N[C@H]1COC1=O | 1500 nM | –
O=C(N[C@H]1COC1=O)c1ccc(OCc2ccccc2)cc1 | 90 nM | –
O=C(CCc1ccccc1)N[C@@H]1COC1=O | 6000 nM | –
O=C(N[C@H]1COC1=O)OCc1ccccc1 | 2960 nM | –
CCOC(=O)c1ccc2cc(C(=O)N[C@H]3COC3=O)ccc2c1 | 300 nM | –
O=C(CCc1ccccc1)N[C@H]1CCOC1=O | > 100000 nM | –
O=C(N[C@H]1COC1=O)c1ccccc1 | 1700 nM | –
O=C(N[C@H]1COC1=O)c1ccc(-c2ccccc2)cc1 | – | Activity [2]: Dose-dependent effect; Activity [3]: Active
O=C(N[C@H]1CCOC1=O)c1ccc2ccccc2c1 | > 100000 nM | –
O=C(N[C@@H]1COC1=O)c1ccc2ccccc2c1 | 3200 nM | –
O=C(CCc1ccccc1)N[C@@H](CO)C(=O)O | > 100000 nM | –
O=C(N[C@H]1COC1=O)c1cccc2ccccc12 | 50000 nM | –
C[C@@H]1OC(=O)[C@@H]1NC(=O)CCc1ccccc1 | 3200 nM | –
O=C1OCC1CCCCc1ccccc1 (racemic) | 11000 nM | –
CCc1ccc(C(=O)N[C@H]2COC2=O)cc1 | 102 nM | –
C[C@H]1OC(=O)[C@H]1NC(=O)CCc1ccccc1 | > 100000 nM | –
COc1ccc2cc(C(=O)N[C@H]3COC3=O)ccc2c1 | 400 nM | –
N-acylethanolamine-hydrolyzing acid amidase (Rattus norvegicus), Q5KTC7 (protein) MGTPAIRAACHGAHLALALLLLLSLSDPWLWATAPGTPPLFNVSLDAAPELRWLPMLQHYDPDFVRAAVAQVIGDRVPQWILEMIGEIVQKVESFLPQPFTSEIRGICDYLNLSLAEGVLVNLAYEASAFCTSIVAQDSQGRIYHGRNLDYPFGNALRKLTADVQFVKNGQIVFTATTFVGYVGLWTGQSPHKFTISGDERDKGWWWENMIAALSLGHSPISWLIRKTLTESEDFEAAVYTLAKTPLIADVYYIVGGTSPQEGVVITRDRGGPADIWPLDPLNGAWFRVETNYDHWEPVPKRDDRRTPAIKALNATGQAHLSLETLFQVLSVFPVYNNYTIYTTVMSAAEPDKYMTMIRNPS | – | Km [5]: 129 µM; Vmax [6]: 10.8 nmol/min; Km [7]: 156 µM; Vmax [8]: 6.2 nmol/min
